Test system: MS2 coat protein
Assay: apparent Kd, MS2 coat protein; higher = weaker binding; RNA-MaP array; FMN 200 µM where present
Method in brief: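 The titrant was SNAP-549-labelled MS2 coat protein, run from 0.7 or 1.5 nM in doubling steps to 3 µM. It was applied to designs transcribed by stalled E. coli RNA polymerase on Illumina sequencing-chip clusters, without ligand first and then with constant ligand, in 100 mM Tris-HCl pH 7.5, 80 mM KCl, 4 mM MgCl2, BSA, DTT, yeast tRNA and Tween-20. The apparent Kd is the median of filtered per-cluster binding-curve fits, with green signal normalised to red-channel RNA signal and control-cluster median Fmax.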

[1] = designed as: ON switch for flavin mononucleotide, no ligand
[2] = ligand present: flavin mononucleotide, designed as: ON switch for flavin mononucleotide
[3] = designed as: OFF switch for flavin mononucleotide, no ligand
[4] = ligand present: flavin mononucleotide, designed as: OFF switch for flavin mononucleotide

Row | Sequence | apparent Kd [1] | apparent Kd [2] | apparent Kd [3] | apparent Kd [4]
1 | UUUAGGAGUCAAGGAUAUGCUACCGUUUCGGUAGCAGAAGGUGAUCACAUGAGGAUCACCCAUGUAUGCAUGCGUGAGCGUGCU | 50.1 nM | 623 nM |  | 
2 | GUCAGCUCGUGAGGAUAUACAUGUGCUGGAUACAGCACUAUUGAGUUCACAUGAGGAUCACCCAUGUAGAAGGCACGAGCUGAU |  |  | 15.1 nM | 28.1 nM
3 | CCGAUACGAGGAUAUACAUGAGGAUCACCCAUGUAGUGGACCGAGCGUCGGUGUCUCAGUAGAAGGCGUUAAGA |  |  | 16.2 nM | 17.3 nM
4 | GCUGCAUAGGCAGGAUAUACAAUAAUUCGAAUAAAAUAUAACGAAUUAACAUGAGGAUCACCCAUGUAGAAGGGCCUGUGCAGU |  |  | 6.32 nM | 10.4 nM
5 | GUCAGCUCGUGAGGAUAUACAUGAGGAUCACCCAUGUGAUCAAUAGCAGCUUCGGCUGCAUACAUGUAGAAGGCACGAGCUGAU |  |  | 43.1 nM | 62.9 nM
6 | GAGGUAUAAGGAUAUACAUAGAUACAGACACAUGUUCAAGUACAUGAGGAUCACCCAUGUAGAAGGUAUAUAUC |  |  | 33.6 nM | 30.6 nM
7 | GACUUUUCUGAGGAUAUUGCAUCACCCGAUCUAUAAGAAGGCAGAACAUGAGGAUCACCCAUGUGGGUUUCUAG |  |  | 24.7 nM | 33.6 nM
8 | AUCCUGCGAGGAUAUACAUAGUUUUUUUCGUUUUGUCUCGAACAUGAGGAUCACCCAUGUAGAAGGUGCUUCAC |  |  | 71.5 nM | 66.9 nM
9 | UGUCGGAGCAGAGGAUAUUACAUGAGGAUCACCCAUGUAUGAACCAAUAGCUGGAAACAGCAAUGUAAGAAGGCUGCUCCGGCA |  |  | 11.8 nM | 186 nM
10 | GAUGGACAUGAGGAUCACCCAUGUCAGGAUAUUGUUUGUGGCUAGUUUUGGUUACGGGCGAGAAGGGACUCGUC |  |  | 22.6 nM | 20.7 nM
11 | UUGUGCUUAGAGAAGGUUCAAACUACAUAUUGCGCACAUGAGGAUCACCCAUGUUGGUGAAUAAGAAAGGAUAUUUGACUGUAU |  |  | 131 nM | 98 nM
12 | GUGUACAGAGGAUAUAUAUGAGCAUGGAAACAUGCAAGAUCACAUGAGGAUCACCCAUGUAGAAGGCUGUACAC |  |  | 88.4 nM | 541 nM
13 | UCGUUGUCAGGAUAUCGUUAAUUUAGUUGUUUGUAUUAGUUCGAGAAGGGACAUGAGGAUCACCCAUGUUUGCU |  |  | 30.1 nM | 70.9 nM
14 | AAGUCGUGAGGAUAUACAUGCAUAUACAUUUAUGUAAAACUACAUGAGGAUCACCCAUGUAGAAGGCACGAAUA |  |  | 17.6 nM | 16.1 nM
15 | CCUCUACAUGAGGAUCACCCAUGUGAGGAUAUCUCGGAGCAGCCUAUUAAGGCGCUCCAGAGAAGGCACGUGUA |  |  | 19.3 nM | 28.3 nM
16 | GUCAGCUCGUGAGGAUAUGCAACACUGCUUCGGCAGUGUAUUAAGAUCACAUGAGGAUCACCCAUGUAGAAGGCACGAGCUGAU |  |  | 6.36 nM | 34.8 nM
17 | CCGGAUACGGGUAGCCUGACAUGAGGAUCACCCAUGUAAUACGAGGAUAUGGAUCCUAAUUGGAUCCAGAAGGUGUCAGGCUAC | 1310 nM | 734 nM |  | 
18 | CGGGCGCCGAAGGGCGAAAGCCCACAUGAGGAUCACCCAUGUAGAAGGAGGGAAGAAACCAAAACCUAGGAUAUACAGGCGCCA |  |  | 8.43 nM | 10.5 nM
19 | AUCAUGAGAGGAUAUACAUGAGGAUCACCCAUGUGGUAAACACCAUGAGCUCAUUUACGUAGAAGGCUCAUUUG |  |  | 27.6 nM | 61.1 nM
20 | GCUCGAUGUGCUGAAAACAUGAGGAUCACCCAUGUAGAUGAUCAGGAUAUUUACGUGCUUUAUGUAGAGAAGGGAUCAUCGAGC | 64 nM | 27.7 nM |  | 
21 | GUAUAUAGUGUGAGGAUAUGCUGGUCCUUGGAUCAGCAGAAGGCACAUGAGGAUCACCCAUGUAGUUAAAUAUG |  |  | 26.8 nM | 100 nM

Row | Sequence | apparent Kd [1] | apparent Kd [2] | apparent Kd [3] | apparent Kd [4]
22 | CGGUCUUGCAACUAUUUGUUUCACAUGAGGAUCACCCAUGUCAGAAGGAGGUGCGUCUAUUAGACCUAGGAUAUGACGUGUAAG |  |  | 15.5 nM | 26 nM
23 | GUCAGGAAUGUAGGAUAUCGUCAGGAUAACUGGCGAGAAGGACAUGAGGAUCACCCAUGUAAAAUGAAAGAUAAUAAACCUGGC |  |  | 19.3 nM | 31.1 nM
24 | UCUGAUUGGUGAGGAUAUACAUAAUUUAUAACUGUAGAAGGCACAAACCUCAAGACAUGAGGAUCACCCAUGUGGUAUUUAGAU |  |  | 285 nM | 475 nM
25 | UGGAUCAAUACAGGAUAUGGUGACGCACAUGAGGAUCACCCAUGUCCGCAGCGUGCUCAGCACGCCCAGAAGGGUAUUGACUCG | 731 nM | 88.8 nM |  | 
26 | GGACAGGACAGAGGAUAUACGUGCUAGAGAUACUAGCAAAAUUUCCUCACAUGAGGAUCACCCAUGUAGAAGGCUGUCCUAUCG |  |  | 7.39 nM | 123 nM
27 | UUUAGUUUAGGAUAUGUAGACAUUAACAUGAGGAUCACCCAUGUAGAUCCUGAAUUGGCUACAGAAGGGAGCAUUU |  |  | 290 nM | 314 nM
28 | UUGGACGUCGUAGGAUAUGUAGGAUAUUCCUACAUGAGGAUCACCCAUGUUGACAUGGAAGAAGGACAGAAGGACAAUGUCCAU | 414 nM | 7.5 nM |  | 
29 | CUUAUGUGAGGAUAUCAGUAGUAAAAAAAUAAAAUUACUACUGAGAAGGCACAUGAGGAUCACCCAUGUGCCUC |  |  | 14.4 nM | 13.4 nM
30 | CCGGAAAUAGAGGAUAUCGUAUCGGAUACGAUACGAGAAGGCUGUACAUGAGGAUCACCCAUGUGUCCUACCGG |  |  | 11.2 nM | 21.6 nM
31 | UCACGGGAUUGAGGAUAUAUAUUAAUUUUUACAAUAGAAGGCAAAUUGUUAGUUUUUUCACUAUACAUGAGGAUCACCCAUGUU |  |  | 27.4 nM | 25.1 nM
32 | GGCGGCGGACAAGGAUAUAAGACGCGGACCAAAUUAGAAGGUGUCAUCUGGCAAUGCGAAAGCAGACAUGAGGAUCACCCAUGU | 78.9 nM | 72.7 nM |  | 
33 | AAAGGAUCAGGAUAUGCGUGGAAAAAGUGUAUUCAAAAAAAACAUGAGGAUCACCCAUGUAGAAGGGAUCCAAA |  |  | 182 nM | 657 nM
34 | GCGUUAAAGAUCCAUUUUUACAACAUGAGGAUCACCCAUGUGCAGGAUAUCGAAUGUUUUAUAUUCGAGAAGGGCAAUUUCCGC |  |  | 70.3 nM | 99.3 nM
35 | CCCAAACUUGGGCUUGGUGGUGCAUAGGAUAUCCUUGAACAUGAGGAUCACCCAUGUGCAACUGUGGAGAAGGGUGCAGGGCCU | 362 nM | 88.4 nM |  | 
36 | UUACUUUUACAGAAGGUUUAAUAAUAUAUAAAAGAAGGAUAUGUAACAUGAGGAUCACCCAUGUUUCACCCAUAUGAGGAUCAU |  |  | 7.18 nM | 6.98 nM
37 | AUUUCGUUAGCAGGAUAUGGACAGGCCUGUCCGUAUUGAGUCAGUAACAUGAGGAUCACCCAUGUCCAGAAGGGCUCGAAGUUA |  |  | 8.15 nM | 15.8 nM
38 | GAUCAGCUUGUGAGGAUAUCCGGGCUUAAAGGCUAGGAGAAGGUACAUGAGGAUCACCCAUGUAGAGUCCUGGG |  |  | 73.8 nM | 111 nM
39 | CGCCACUUAACAGCGGCGCGGUCGAGAAGGGUACAUGAGGAUCACCCAUGUCACGUUCCUCCUGUACAGGAUAUCGUACGGGUA |  |  | 65.6 nM | 117 nM
40 | GCGCAAACGCCAAAAGGCGAAACAACAUGAGGAUCACCCAUGUAGGAUAUCGAUUGCUUUGCAGUCGAGAAGGACAUAAUGCGC |  |  | 17.1 nM | 16.1 nM
41 | AAAAUCAAUGCAGGAUAUACAUGAGGAUCACCCAUGUAGGUUGACCCUAAUACGGGCGAUUUGCAGUAGAAGGGCAAGAAGAAA |  |  | 50.7 nM | 63.4 nM
42 | AAAUUAGUUGUAGGAUAUCGGUCGAACAUCUCACGAGAAGGGCAACAUGAGGAUCACCCAUGUAGGUCGCCUACGUAAGAUCGC |  |  | 5.84 nM | 6.71 nM

Source: the EternaBench riboswitch data
